# Target: T1, Trypanothione reductase (Trypanosoma cruzi, UniProt P28593)
# Experiment: The mixed type inhibitory activity against trypanothione reductase was evaluated from Lineweaver Burk plots
# Conditions: not given
# T1 sequence (P28593 whole entry): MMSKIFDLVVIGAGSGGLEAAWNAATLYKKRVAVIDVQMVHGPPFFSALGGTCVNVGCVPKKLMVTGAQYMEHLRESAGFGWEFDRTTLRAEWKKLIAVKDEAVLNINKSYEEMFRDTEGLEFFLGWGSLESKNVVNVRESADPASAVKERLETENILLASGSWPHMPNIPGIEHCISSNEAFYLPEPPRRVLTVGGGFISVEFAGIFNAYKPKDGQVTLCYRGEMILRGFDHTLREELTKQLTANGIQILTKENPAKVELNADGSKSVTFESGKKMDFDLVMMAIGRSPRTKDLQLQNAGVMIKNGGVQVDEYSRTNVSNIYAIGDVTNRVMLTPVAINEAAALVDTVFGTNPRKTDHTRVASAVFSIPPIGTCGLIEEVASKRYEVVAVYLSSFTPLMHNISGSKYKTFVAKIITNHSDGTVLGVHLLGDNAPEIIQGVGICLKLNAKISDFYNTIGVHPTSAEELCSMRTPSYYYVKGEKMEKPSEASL
row,Ki,Compound
1,67 µM,CCN(CC)CCCCSc1c2ccc(Cl)cc2nc2ccc(OC)cc12
2,37 µM,CCN(CC)CCSc1c2ccc(Cl)cc2nc2ccc(OC)cc12

# Target: T1, Trypanothione reductase
# Experiment: The mixed type inhibitory activity against trypanothione reductase was evaluated from Lineweaver Burk plots and Cornish-Bowdwn plots.
# Conditions: not given
row,Ki,Compound
1,21 µM,CCN(CC)CCCCSc1c2ccc(Cl)cc2nc2ccc(OC)cc12
2,83 µM,CCN(CC)CCSc1c2ccc(Cl)cc2nc2ccc(OC)cc12

# Target: T1, Trypanothione reductase
# Experiment: The competitive inhibitory activity against trypanothione reductase was evaluated from Lineweaver Burk plots
# Conditions: read-out: Ki app
# In short: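 Recombinant T. cruzi TR purified from E. coli SG5, 7–10 mU per assay, at 25 °C in 40 mM Hepes, 1 mM EDTA, pH 7.5 with 100 µM NADPH. TS2 varied without inhibitor and at two inhibitor levels. Each point was measured at least twice. Apparent Ki is the mean of Ki,slope values from Lineweaver–Burk plots at each [I].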
row,Ki,Compound
1,19 µM,CCN(CC)CCCC(C)Nc1c2ccc(Cl)cc2nc2ccc(OC)cc12 (centres undefined) [QUINACRINE]
2,43 µM,Nc1c2ccccc2nc2cc(Cl)ccc12
3,80 µM,Nc1c2c(nc3cc(Cl)ccc13)CCCC2
4,27 µM,CCN(CC)CCCC(C)Nc1c2ccccc2nc2ccc(OC)cc12 (centres undefined)
5,10 µM,CCN(CC)CCCC(C)Nc1c2ccccc2nc2cc(Cl)ccc12 (centres undefined)
6,7 µM,COc1ccc2nc3cc(Cl)ccc3c(N)c2c1
7,11 µM,CCN(CC)CCCCC(C)Nc1c2ccccc2nc2cc(Cl)ccc12 (centres undefined)
8,140 µM,Nc1c2c(nc3ccccc13)CCCC2 [TACRINE]
9,5.5 µM,CCN(CC)CCCCC(C)Nc1c2ccc(Cl)cc2nc2ccc(OC)cc12 (centres undefined)

row,Compound,Ki
1,Nc1c2ccccc2nc2ccccc12 [AMINACRINE],38 µM
